{"data": "Experimental data collected from several papers", "AVPR2": "Vasopressin V2 receptor (AVPR2, Homo sapiens, UniProt P30518)", "HTR1E": "5-hydroxytryptamine receptor 1E (HTR1E, Homo sapiens, UniProt P28566)", "note": "Compare with care: the assays were run in different laboratories."}
{"Compound": "CC1=NN(/C(=N\\c2ccccc2F)Nc2nnc(C)s2)C(c2ccc(C)cc2)S1 (stereo not drawn)", "target": "AVPR2", "observed": "cAMP", "action": "positive allosteric modulator", "EC50 [µM]": 41.4}
{"Compound": "CN(C)CCOC1=Cc2ccccc2Sc2ccc(Cl)cc21", "target": "HTR1E", "observed": "G protein activation", "action": "agonist", "technique": "BRET", "EC50 [µM]": 0.622}
{"Compound": "CC1=NN(/C(=N/c2nnc(C)s2)Nc2ccc(C)c(C)c2)C(c2ccc(F)c(C(F)(F)F)c2)S1 (stereo not drawn)", "target": "AVPR2", "observed": "cAMP", "action": "positive allosteric modulator", "EC50 [µM]": "> 50"}
{"Compound": "CN1CCN2c3ncccc3Cc3ccccc3C2C1 (stereo not drawn)", "target": "HTR1E", "observed": "G protein activation", "action": "agonist", "technique": "BRET", "EC50 [µM]": 0.755}
{"Compound": "CN(C)c1ncnc2c1ncn2[C@@H]1O[C@H](CO)[C@@H](O)[C@H]1O", "target": "Adenosine receptor A3 (ADORA3, Homo sapiens, UniProt P0DMS8, I253Q)", "observed": "G protein activation", "action": "agonist", "EC50 [µM]": 46}
{"Compound": "CC(C)=CCn1cnc(=N)c2[nH]cnc21", "target": "G-protein coupled receptor 84 (GPR84, Homo sapiens, UniProt Q9NQS5)", "observed": "cAMP", "action": "agonist", "technique": "luciferase", "EC50 [µM]": 32}
{"Compound": "COc1ccccc1N1CCN(CCCCN2C(=O)c3ccccc3C2=O)CC1", "target": "HTR1E", "observed": "G protein activation", "action": "agonist", "technique": "BRET", "EC50 [µM]": 2.17}
{"Compound": "CCCc1ccc(/N=C(/Nc2nnc(C)s2)N2N=C(C)SC2c2ccc(C)cc2)cc1 (stereo not drawn)", "target": "AVPR2", "observed": "cAMP", "action": "positive allosteric modulator", "EC50 [µM]": 3.9}
{"Compound": "CC(C)=CCNc1ncnc2c1ncn2[C@@H]1O[C@H](CO)[C@@H](O)[C@H]1O", "target": "Adenosine receptor A3 (ADORA3, Homo sapiens, UniProt P0DMS8, V169L)", "observed": "G protein activation", "action": "agonist", "EC50 [µM]": 1.2}
